Results published in ChEMBL document CHEMBL1125290, “Bis basic substituted diaminobenzobisthiazoles as potential antiarthritic agents” (1992).

Columns and labels:
Assay type in all cases: functional
Rattus norvegicus [1] = test: Antiinflammatory activity against carrageenan induced rat paw edema (CPE), dosed orally
In short: (§1)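 Male Sprague–Dawley rats (150 ± 10 g), five per group. Compound or vehicle given orally in 0.5% methylcellulose 1 h before subplantar injection of 0.1 mL 1% carrageenan in saline into the right hind paw. Paw volume measured by mercury displacement before dosing and 3 h after carrageenan; the difference is the edema volume. ANOVA with Dunnett's t test.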

Rattus norvegicus [2] = species on record: Rattus norvegicus; test: Antiinflammatory activity in D-adjuvant induced arthritis in rat measured by the change in body weight; design: concentration or dose not given beside the values
Rattus norvegicus [3] = test: Antiinflammatory activity against D-adjuvant arthritis in uninjected rat paw at the dose of 200 mg/kg by oral administration
Rattus norvegicus [4] = test: Antiinflammatory activity against D-adjuvant arthritis in injected rat paw at the dose of 200 mg/kg by oral administration
Rattus norvegicus [5] = test: Antiinflammatory activity against D-adjuvant arthritis in injected rat paw at the dose of 50 mg/kg by oral administration
Rattus norvegicus [6] = test: Antiinflammatory activity against D-adjuvant arthritis in uninjected rat paw at the dose of 50 mg/kg by oral administration
In short: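 Rat developing adjuvant arthritis screen with oral dosing on a prophylactic protocol. Percent change in body weight versus untreated animals was recorded as a preliminary toxicity sign. Significance was assessed against controls by two-tailed Student's t test, p < 0.05.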

Rattus norvegicus [7] = test: Antiinflammatory activity against D-adjuvant arthritis in injected rat paw at the dose of 100 mg/kg by oral administration
Rattus norvegicus [8] = test: Antiinflammatory activity against D-adjuvant arthritis in uninjected rat paw at the dose of 100 mg/kg by oral administration
Rattus norvegicus [9] = test: Antiinflammatory activity dosed orally against D-adjuvant arthritis in rat.
Rattus norvegicus [10] = test: Antiinflammatory activity dosed orally against carrageenan induced rat paw edema(CPE); in short: as §1

| SMILES | Inhibition (Rattus norvegicus [1]) | Activity (Rattus norvegicus [2]) | inhibition in vivo at 200 mg/kg (Rattus norvegicus [3]) | inhibition in vivo at 200 mg/kg (Rattus norvegicus [4]) | inhibition in vivo at 50 mg/kg (Rattus norvegicus [5]) | inhibition in vivo at 50 mg/kg (Rattus norvegicus [6]) | inhibition in vivo at 100 mg/kg (Rattus norvegicus [7]) | inhibition in vivo at 100 mg/kg (Rattus norvegicus [8]) | Body weight change (Rattus norvegicus [9]) | Inhibition (Rattus norvegicus [10]) |
| --- | --- | --- | --- | --- | --- | --- | --- | --- | --- | --- |
| Nc1nc2c(Br)c3nc(N)sc3cc2s1 | 33% | 10% | 37% | 47% | – | – | – | – | – | – |
| CCC1CCCCN1CC(=O)Nc1nc2cc3nc(NC(=O)CN4CCCCC4CC)sc3cc2s1 (centres undefined) | 12% | -1% | 65% | 34% | – | – | – | – | – | – |
| O=C(CN1CCSCC1)Nc1nc2cc3nc(NC(=O)CN4CCSCC4)sc3cc2s1 | 7% | 6% | 43% | 0% | – | – | – | – | – | – |
| CC(C)N(CC(=O)Nc1nc2cc3nc(NC(=O)CN(C(C)C)C(C)C)sc3cc2s1)C(C)C | 0% | -5% | – | – | 0% | 0% | – | – | – | – |
| Nc1nc2c(Cl)c3nc(N)sc3c(C(F)(F)F)c2s1 | 13% | 3% | 12% | 0% | – | – | – | – | – | – |
| CCN(CC)CC(=O)Nc1nc2c(cc(Cl)c3nc(NC(=O)CN(CC)CC)sc32)s1 | 35% | -58% | – | – | – | – | 0% | 62% | – | – |
| CCN(CC)CCC(=O)Nc1nc2cc3nc(NC(=O)CCN(CC)CC)sc3cc2s1 | – | – | – | – | 29% | 48% | – | – | -5% | 16% |
| CC(=O)c1ccc(N2CCN(CC(=O)Nc3nc4cc5nc(NC(=O)CN6CCN(c7ccc(C(C)=O)cc7)CC6)sc5cc4s3)CC2)cc1 | 40% | -7% | – | – | 0% | 0% | – | – | – | – |
| O=C(CN1CCSC1)Nc1nc2cc3nc(NC(=O)CN4CCSC4)sc3cc2s1 | 11% | 11% | – | – | 26% | 27% | – | – | – | – |
| CCOCCN(CCOCC)CC(=O)Nc1nc2cc3nc(NC(=O)CN(CCOCC)CCOCC)sc3cc2s1 | 0% | 0% | – | – | 16% | 21% | – | – | – | – |
| O=C(CN1CCN(c2ccccn2)CC1)Nc1nc2cc3nc(NC(=O)CN4CCN(c5ccccn5)CC4)sc3cc2s1 | 9% | -2% | – | – | 0% | 16% | – | – | – | – |
| CCOC(=O)c1c2nc(NC(=O)CN(CC)CC)sc2cc2sc(NC(=O)CN(CC)CC)nc12 | 32% | -9% | – | – | 7% | 0% | – | – | – | – |
| CCN(CC)CC(=O)Nc1nc2cc3nc(NC(=O)CN(CC)CC)sc3c([N+](=O)[O-])c2s1 | 23% | -16% | – | – | 11% | 12% | – | – | – | – |
| CC1CCCN(CC(=O)Nc2nc3cc4nc(NC(=O)CN5CCCC(C)C5)sc4cc3s2)C1 (centres undefined) | 19% | 6% | 63% | 34% | – | – | – | – | – | – |
| CCOC(=O)CN1CCN(CC(=O)Nc2nc3cc4nc(NC(=O)CN5CCN(CC(=O)OCC)CC5)sc4cc3s2)CC1 | 14% | -11% | – | – | 0% | 0% | – | – | – | – |
| CCN(CC)CCNc1nc2cc3nc(NCCN(CC)CC)sc3cc2s1 | 14% | 3% | – | – | – | – | 33% | 0% | – | – |
| CCN(CC)CC(=O)N(CC)c1nc2cc3nc(N(CC)C(=O)CN(CC)CC)sc3cc2s1 | 18% | -4% | – | – | 14% | 0% | – | – | – | – |
| O=C(O)CNc1nc2cc3nc(NCC(=O)O)sc3cc2s1 | 2% | -25% | 2% | 0% | – | – | – | – | – | – |
| CCN(CC)CC(=O)Nc1nc2c(C)c3nc(NC(=O)CN(CC)CC)sc3c(Cl)c2s1 | 18% | -37% | – | – | 42% | 16% | – | – | – | – |
| O=C(CN1CCCCC1CC1CCCCC1)Nc1nc2cc3nc(NC(=O)CN4CCCCC4CC4CCCCC4)sc3cc2s1 (centres undefined) | 0% | 1% | – | – | 0% | 0% | – | – | – | – |
| O=C(CN1CCCC(CO)C1)Nc1nc2cc3nc(NC(=O)CN4CCCC(CO)C4)sc3cc2s1 (centres undefined) | 16% | -4% | – | – | 25% | 47% | – | – | – | – |
